TRPC6 inh = mouse TRPC6 channel inhibitors, primary screen, cell-based, HEK293, membrane potential dye. ACh-evoked depolarization; hits give low values. hit rate 1.1% among 310,000. B-score at 10 µM. Short transient receptor potential channel 6 (Mus musculus), Q61143;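 active = B-score under library mean minus 3 SD, initial fluorescence not abnormally high, positive integrated signal ratio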;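 note: B-score derived from integrated fluorescence ratio over the kinetic read; more negative B-score means stronger inhibition of depolarization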
TRPC6 activator = mouse TRPC6 channel activators, primary screen, cell-based, HEK293, membrane potential dye; AID 2550, 2010; Short transient receptor potential channel 6 (Mus musculus), Q61143; B-score at 10 µM; HEK293-TRPC6 membrane potential dye fluorescence; hits give high values; hit rate 0.13% among 310,000;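 active = B-score of the integrated fluorescence ratio above library mean plus 3 SD, and starting fluorescence ratio within library mean plus 5 SD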;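 note: higher score means more depolarization so channel activation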
TRPC4 act = activators of mouse TRPC4 channel, primary screen, Fluo4 calcium, HEK293 TRPC4beta/mu-opioid cells | Short transient receptor potential channel 4 (Mus musculus), Q9QUQ5 | Fluo4 calcium fluorescence; hits give high values | B-score at 10 µM | hit rate 0.49% among 310,000 | AID 2237, 2010;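 active = B-score above 5 SD of library B-scores, and initial fluorescence ratio not above library mean plus 5 SD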;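 note: positive B-score marks a calcium rise read as TRPC4 activation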
Target sequence (Q9QUQ5 whole entry, looked up): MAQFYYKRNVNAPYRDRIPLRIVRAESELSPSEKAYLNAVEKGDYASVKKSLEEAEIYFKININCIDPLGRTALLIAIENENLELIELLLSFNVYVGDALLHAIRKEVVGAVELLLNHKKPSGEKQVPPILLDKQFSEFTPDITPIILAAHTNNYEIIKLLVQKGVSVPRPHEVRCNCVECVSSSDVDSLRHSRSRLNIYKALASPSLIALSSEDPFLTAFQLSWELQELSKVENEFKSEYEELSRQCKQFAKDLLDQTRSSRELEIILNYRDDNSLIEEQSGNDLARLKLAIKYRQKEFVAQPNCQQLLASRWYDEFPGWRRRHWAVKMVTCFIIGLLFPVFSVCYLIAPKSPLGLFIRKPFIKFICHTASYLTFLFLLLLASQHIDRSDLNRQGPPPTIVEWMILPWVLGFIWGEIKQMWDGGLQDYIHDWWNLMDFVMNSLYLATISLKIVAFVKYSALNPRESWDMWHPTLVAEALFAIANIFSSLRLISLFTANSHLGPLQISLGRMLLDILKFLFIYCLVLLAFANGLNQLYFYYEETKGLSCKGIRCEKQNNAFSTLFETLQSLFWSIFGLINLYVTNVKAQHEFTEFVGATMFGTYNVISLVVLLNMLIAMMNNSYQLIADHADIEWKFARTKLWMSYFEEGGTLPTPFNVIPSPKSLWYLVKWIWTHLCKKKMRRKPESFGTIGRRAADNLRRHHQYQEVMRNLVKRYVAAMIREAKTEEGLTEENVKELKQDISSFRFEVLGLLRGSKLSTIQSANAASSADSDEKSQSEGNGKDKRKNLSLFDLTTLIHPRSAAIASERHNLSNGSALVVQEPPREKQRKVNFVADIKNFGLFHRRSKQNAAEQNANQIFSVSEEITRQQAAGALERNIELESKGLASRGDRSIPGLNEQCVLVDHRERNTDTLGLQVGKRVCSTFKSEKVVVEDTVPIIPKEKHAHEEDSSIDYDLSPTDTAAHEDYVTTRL
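Material: HEK293 stable line with TRPC4beta plus mu-opioid receptor; technique: Fluo4 calcium-sensitive dye fluorescence, kinetic, 1 Hz baseline; timing: Fluo4 dye loading 45 min at room temperature, 110 s recording; controls: assay buffer as low control, maximal DAMGO as high control; read-out: integrated baseline-normalised fluorescence ratio, converted to per-well B score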
TRPC4 PAM = positive allosteric modulators of TRPC4, primary screen, cell-based, mouse TRPC4beta, HEK293 mu-opioid, Fluo-4 calcium; DAMGO EC20, Fluo-4 Ca2+ flux; hits give high values; hit rate 0.42% among 310,000; Short transient receptor potential channel 4 (Mus musculus), Q9QUQ5; B-score at 10 µM; AID 2227, 2009;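 active = B-score of calcium response area above 5 SD of library B-scores, with initial fluorescence ratio within 5 SD of library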
TRPC4 block = inhibitors of mouse TRPC4 channel, primary screen, Fluo4 calcium, HEK293 TRPC4beta/mu-opioid cells. B-score at 10 µM. DAMGO-evoked Fluo4 calcium flux; hits give low values. hit rate 0.39% among 300,000. Short transient receptor potential channel 4 (Mus musculus), Q9QUQ5;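 active = B-score over 3 SD under the library average, no early fluorescence shift, positive overall ratio signal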
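Test system – stable TRPC4beta/mu-opioid receptor HEK293 cells · Probe or stimulus – DAMGO, a submaximal dose followed by a maximal one · Dosing – one concentration per compound · Signal – Fluo4 calcium fluorescence by kinetic imaging, 5 s 1 Hz baseline · Evaluation – per-well B score of integrated baseline-normalized Fluo4 ratio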
TRPC4 spec 2 = second selectivity test of TRPC6 inhibitors: effect on mouse TRPC4; shares compounds with TRPC6 inh; HEK293 TRPC4/MOR, membrane potential dye fluorescence; channel activated by saturating DAMGO dose; inhibition, % at 10 µM; hit rate 42% among 920; AID 2776;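 active = compounds whose fluorescence signal differed from control wells by over 3 SD, either direction, in both duplicate plates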
TRPC4 spec = mouse TRPC4 modulation by TRPC6 hits, confirmation, selectivity assay for TRPC6 inhibitor project, cell-based, HEK293 TRPC4/mu-opioid, membrane potential dye; shares compounds with TRPC6 inh; membrane potential fluorescence; activity change, negative = inhibition, % at 10 µM; hit rate 61% among 920; AID 2777, 2010;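 active = rise or fall in signal beyond 3 SD of buffer-only wells in both replicate plates, either sign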;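 note: integrated kinetic ratio of fluorescence range over baseline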
HEK293 MPD ctr 2-1 = nonspecific membrane potential effects, parental HEK293, confirmation, counter-screen for TRPC6 inhibitor project, cell-based, second counter screen; shares compounds with TRPC6 inh; parental HEK293 membrane potential dye fluorescence; maximal acetylcholine challenge after compound addition; signal change vs control, % at 10 µM; hit rate 31% among 920; AID 2779, 2010;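 active = membrane potential signal moving either way by over 3 SD of the maximum-effect control, in both duplicate plates, meaning non-specific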
HEK293 MPD ctr-1 = membrane potential modulation in parental HEK293, confirmation, counter-screen for TRPC6 inhibitor project, cell-based. membrane potential signal change, % at 10 µM. parental HEK293 membrane potential dye fluorescence. hit rate 60% among 920. shares compounds with TRPC6 inh;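 active = membrane potential signal shifting up or down by more than 3 SD of buffer-only wells, on both duplicate plates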
HEK293 MPD ctr-2 = parental HEK293 membrane potential modulation, confirmation, counter-screen for TRPC6 modulator project, cell-based | membrane potential signal change, % at 10 µM | shares compounds with TRPC6 inh | hit rate 51% among 2,400 | membrane potential dye fluorescence;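 active = membrane potential signal moves up or down beyond 5 SD from buffer-only wells, on both duplicate plates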
HEK293 MPD ctr 2-2 = second counter-screen for TRPC6 modulators: effect in parental HEK293 cells. hit rate 14% among 2,400. shares compounds with TRPC6 inh. inhibition, % at 10 µM. membrane potential dye fluorescence; after compound, maximal acetylcholine stimulation;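 active = membrane potential signal drops by more than 5 SD from the mean control signal, in both duplicate plates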
TRPC4 ctr mod = TRPC4 modulation by TRPC6 hit compounds, confirmation, selectivity assay for TRPC6 modulator project, cell-based, HEK293 TRPC4/mu-opioid, membrane potential dye, mouse; shares compounds with TRPC6 inh; membrane potential fluorescence; percent change from control (negative = decrease, positive = increase), % at 10 µM; hit rate 69% among 2,400; AID 488927, 2010;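 active = membrane potential signal moved up or down beyond 5 SD of buffer control wells, in both duplicate plates, actives on both sides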
TRPC4 ctr inh 2 = mouse TRPC4 off-target activity of TRPC6 modulators, second screen; HEK293 TRPC4/mu-opioid, membrane potential dye fluorescence; stimulated with maximal-effect DAMGO; shares compounds with TRPC6 inh; hit rate 55% among 2,400; inhibition, % at 10 µM; AID 488928;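 active = drop in membrane potential signal beyond 5 SD of the control wells in both duplicate plates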;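 note: TRPC4 counter screen for TRPC6 hits run under conditions tuned for TRPC6 not TRPC4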
TRPC6 block conf = mouse TRPC6 channel inhibitors, confirmation, HEK293 cells, membrane potential dye, duplicate | shares compounds with TRPC6 inh | ACh-evoked depolarization | inhibition, % at 10 µM | hit rate 43% among 3,300;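 active = fluorescence ratio falls more than 5 SD below the full-stimulation control mean, in both duplicate runs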;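 note: integrated fluorescence ratio of peak minus minimum over baseline after agonist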
TRPC6 act conf = mouse TRPC6 channel activators, confirmation, HEK293 cells, membrane potential dye, duplicate | shares compounds with TRPC6 inh | HEK293-TRPC6 membrane potential dye fluorescence, FDSS | activation, % at 10 µM | hit rate 11% among 2,800 | AID 488961, 2010;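 active = ratio signal rise beyond 5 SD above unstimulated control wells' mean, seen in both duplicate runs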
Each line names hits and unclear results; the compound was inactive in the other large screens (follow-up assays come after a bar, where shown). The list is not random: actives were taken first. Their share in the collection is about 2.3%.

O=C(Cc1nc2ccccc2[nH]1)c1ccc(Cl)cc1	none
CCCCc1cc(=O)oc2cc(C)cc(OCC(=O)NCc3ccncc3)c12	TRPC6 inh -7.4 | HEK293 MPD ctr-2 inactive | HEK293 MPD ctr 2-2 inactive | TRPC4 ctr mod inactive | TRPC4 ctr inh 2 inactive | TRPC6 block conf inactive | TRPC6 act conf inactive
Cc1ccc(C(=O)NCC(=O)OCCOc2ccccc2Cl)cc1	none
COc1ccc(-c2cc(C(=O)Nc3cc(C)on3)c3ccccc3n2)c(OC)c1	none
Cn1c(=O)c(C#N)c(-c2ccc(F)cc2)c2cc(C(=O)c3cc(Cl)cc(Cl)c3O)cnc21	TRPC6 inh -9.4 | TRPC4 spec 2 44% | TRPC4 spec -13% | HEK293 MPD ctr 2-1 inactive | HEK293 MPD ctr-1 -158% | TRPC6 block conf 76% | TRPC6 act conf inactive
N#CC1=C(N)C(C#N)(C#N)C(c2cccnc2)C2CCCC=C12 (stereo unspecified)	none
CC(=O)c1ccccc1Oc1cc(NN2CCCCC2)c([N+](=O)[O-])cc1[N+](=O)[O-]	TRPC6 inh -5.98 | HEK293 MPD ctr-2 inactive | HEK293 MPD ctr 2-2 inactive | TRPC4 ctr mod inactive | TRPC4 ctr inh 2 31.5% | TRPC6 block conf inactive | TRPC6 act conf inactive
O=C1c2ccccc2C(=O)c2c(NCCCN(CCO)CCO)cccc21	TRPC6 inh -12.6 | HEK293 MPD ctr-2 -304.0% | HEK293 MPD ctr 2-2 90.5% | TRPC4 ctr mod -49.0% | TRPC4 ctr inh 2 79.5% | TRPC6 block conf 76.5% | TRPC6 act conf inactive
CCc1ccc(C(C(=O)NC(C)(C)CC)N(Cc2ccco2)C(=O)Cn2nnc3ccccc32)cc1 (stereo unspecified)	none
Cc1cc(Nc2cccc([N+](=O)[O-])c2)c2ccccc2n1	TRPC6 inh -8.08 | HEK293 MPD ctr-2 -164.5% | HEK293 MPD ctr 2-2 inactive | TRPC4 ctr mod -33.5% | TRPC4 ctr inh 2 52.0% | TRPC6 block conf 45.5% | TRPC6 act conf inactive
CC(=O)c1cc2c(cc1NC(=O)c1cnc(C)cn1)OCO2	TRPC6 inh -11.2 | TRPC4 spec 2 73.5% | TRPC4 spec -28.1% | HEK293 MPD ctr 2-1 inactive | HEK293 MPD ctr-1 -412.5% | TRPC6 block conf inactive | TRPC6 act conf inactive
Cc1nc2cc(NCc3ccc(Cl)cc3)ccc2n1C	TRPC6 inh -7.1 | TRPC4 spec 2 51% | TRPC4 spec -15% | HEK293 MPD ctr 2-1 inactive | HEK293 MPD ctr-1 -300% | TRPC6 block conf 60% | TRPC6 act conf inactive
Cc1cccc2sc(N(CCCN(C)C)C(=O)c3ccco3)nc12	TRPC6 inh -6.78 | TRPC4 spec 2 24.0% | TRPC4 spec -19.4% | HEK293 MPD ctr 2-1 9.0% | HEK293 MPD ctr-1 inactive | TRPC6 block conf 99.4% | TRPC6 act conf inactive
Cn1ccnc1C1CCCCN1Cc1nc(-c2ccc3c(c2)OCO3)no1 (stereo unspecified)	TRPC6 inh -5.3 | HEK293 MPD ctr-2 184.0% | HEK293 MPD ctr 2-2 62.5% | TRPC4 ctr mod 44.0% | TRPC4 ctr inh 2 40.0% | TRPC6 block conf 47.5%
CCOC(=O)c1sc(NC(=O)CCCn2nc([N+](=O)[O-])c(Cl)c2C)c(C(=O)OCC)c1C	none
c1ccc(CN2C3=NCCCN3c3ccccc32)cc1	none
COc1nc(Nc2cccc(F)c2)nc(OC)n1	none
Cc1cc2cc(C)c(NCCNC(=O)c3ccccc3F)nc2cc1C	TRPC6 inh -5.89 | HEK293 MPD ctr-2 inactive | HEK293 MPD ctr 2-2 inactive | TRPC4 ctr mod inactive | TRPC4 ctr inh 2 46.5% | TRPC6 block conf inactive | TRPC6 act conf inactive
COCCCn1c(SCC(=O)Nc2sc3c(c2C#N)CCCC3)nnc1-c1ccncc1	none
COc1ccccc1CNCC(=O)Nc1ccc(C(F)(F)F)cc1	TRPC6 inh -5.2 | HEK293 MPD ctr-2 inactive | HEK293 MPD ctr 2-2 inactive | TRPC4 ctr mod inactive | TRPC4 ctr inh 2 42% | TRPC6 block conf inactive | TRPC6 act conf inactive
Cc1ccccc1-c1nn(-c2ccc(F)cc2F)cc1CNCCCN(C)C	none
Cc1ccc(C2C(C#N)=C(N)Oc3cc(N)ccc32)cc1 (stereo unspecified)	TRPC6 activator 13 | HEK293 MPD ctr-2 inactive | HEK293 MPD ctr 2-2 inactive | TRPC4 ctr mod inactive | TRPC4 ctr inh 2 inactive | TRPC6 block conf inactive | TRPC6 act conf inactive
Fc1ccc(Nc2nnc(C(F)(F)F)s2)cc1Cl	TRPC6 inh -8.8 | TRPC4 spec 2 inactive | TRPC4 spec inactive | HEK293 MPD ctr 2-1 inactive | HEK293 MPD ctr-1 inactive | TRPC6 block conf 61% | TRPC6 act conf inactive
CC1=C/C(=C\C=C(C#N)C#N)N(C)c2ccccc21	none
CCCN(C(=O)c1cccc(S(=O)(=O)N2CCN(C)CC2)c1)c1c(N)n(Cc2ccccc2)c(=O)[nH]c1=O	none
O=C(O)c1nccnc1C(=O)Nc1ccc(S(=O)(=O)N2CCOCC2)cc1	none
